# Assay outcomes deposited in PubChem BioAssay by several laboratories.
# NR2E3 ag-1: agonists of human nuclear receptor NR2E3. 0.12% of 320,000 active. inhibition of corepressor binding, % at 4.78 µM. Q9Y5X4. AID 2300. GST-NR2E3/biotin-RetCOR TR-FRET, 1536-well;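 active = percent inhibition above the cutoff of mean plus 3 SD of all tested compounds, set per screening campaign, cut at about 20% in these data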
# Target sequence (Q9Y5X4 whole entry, looked up): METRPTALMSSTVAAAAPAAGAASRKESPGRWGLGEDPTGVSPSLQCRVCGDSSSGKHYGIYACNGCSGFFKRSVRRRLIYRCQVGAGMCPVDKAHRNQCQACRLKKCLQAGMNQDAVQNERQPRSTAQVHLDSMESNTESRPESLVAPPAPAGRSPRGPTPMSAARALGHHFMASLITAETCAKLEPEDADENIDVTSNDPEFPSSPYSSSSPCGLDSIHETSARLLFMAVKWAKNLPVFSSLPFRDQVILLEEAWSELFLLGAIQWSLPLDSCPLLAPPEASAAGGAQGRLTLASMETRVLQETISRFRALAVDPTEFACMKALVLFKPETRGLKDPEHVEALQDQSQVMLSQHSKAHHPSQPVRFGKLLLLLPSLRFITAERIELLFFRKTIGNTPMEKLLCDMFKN
#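 System: GST-tagged NR2E3 plus biotinylated RetCOR corepressor; Amount: 1.35 nM GST-tagged NR2E3 final; Dosing: single nominal compound dose of 4.8 µM; Schedule: 5 h incubation at 4 °C; Technique: TR-FRET with europium anti-GST and streptavidin-D2, 340 nm excitation; Controls: biotin wells as high control, 0.6% DMSO wells as low control.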
# MPTP inh: inhibitors of mitochondrial permeability transition pore. AID 602449. inhibition, % at 10 µM. 1.4% of 360,000 active. isolated mouse mitochondria, Ca2+ swelling absorbance, 30 min;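 active = inhibition of 50% or more, scaled per plate between neutral and stimulator controls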
# Jurkat NFkB inh: lowers PMA/ionomycin-induced NF-kB signal in Jurkat cells; PMA/ionomycin-induced NF-kB luciferase reporter, luminescence; AID 435003; 0.53% of 330,000 active; inhibition, % at 4 µM; in the data active = inhibition above about 50%
# 697 NFkB inh: inhibitors of the PMA/ionomycin-induced NF-kB reporter in 697 B cells; 697 B-cell NF-kB luciferase reporter, 16 h; inhibition, % at 4 µM; 0.33% of 330,000 active; AID 435022; in the data active = inhibition above about 35%
# aDG glyco up: alpha-DG glycosylation activation; Pro5-aDG cells, alpha-DG glycosylation AlphaScreen (IIH6); 0% Pro5, 100% B10-LARGE cell signal; activation, % at 10 µM; 0.22% of 360,000 active;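 active = activation of at least 8% versus controls, or a plate z-score of at least 8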;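 also: Pro5 are CHO cells carrying HIG-tagged alpha-DG that lacks glycosylation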
# NR2E3 ag-2: activates human NR2E3 receptor. 0.35% of 360,000 active. Q9Y5X4. inhibition of corepressor binding, % at 3.98 µM. CHO-S Gal4-NCOR/VP16-NR2E3 two-hybrid, luciferase. AID 602229;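 active = inhibition above the mean of all tested compounds plus 3 SD, cut at about 70% in these data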;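 also: higher means lower luciferase signal from less NR2E3 corepressor binding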
# MPTP counter: Rhodamine 123 counter-screen of mitochondrial pore hits; shares compounds with MPTP inh; isolated mitochondria, membrane potential, Rhodamine 123 fluorescence; inhibition, % at 10 µM; 78% of 5,000 active; in the data active = inhibition above about 22%
# MPTP swell DR: dose response confirmation of mitochondrial permeability transition pore inhibitors; shares compounds with MPTP inh; isolated mitochondria swelling, absorbance; IC50, µM; 58% of 780 active; in the data active = IC50 below about 20 µM
# MPTP cs DR: MPTP inhibitor counter-screen activity, dose response. shares compounds with MPTP inh. isolated mitochondria counterscreen, fluorescence read-out. IC50, µM. 49% of 780 active; in the data active = IC50 below about 80 µM
# Hits are given with their value; - = inactive; . = no result shown. Sampled rows, rich in hits. Any-hit rate of the full collection: about 2.4%.
SMILES,NR2E3 ag-1,MPTP inh,Jurkat NFkB inh,697 NFkB inh,aDG glyco up,NR2E3 ag-2,MPTP counter,others
Cc1cc([N+](=O)[O-])ccc1NC(=S)NC1CCCC1,-,66.8,-,-,-,-,97.2,
CC(=O)[C@@]1(O)CCC2C3CC[C@H]4C[C@@H](O)CC[C@]4(C)C3CC[C@@]21C (stereo partly specified),.,-,-,-,-,-,.,
CCCCN(C(=O)c1ccc(S(=O)(=O)N(CC)CC)cc1)c1c(N)n(CCC)c(=O)[nH]c1=O,-,-,-,-,-,-,.,
Cc1ccc(Nc2ccccc2)cc1,-,-,-,-,-,-,.,
O=C(Nc1nnc(CCN2CCCCC2)s1)c1ccc(Cl)cc1Cl,-,-,-,-,-,-,.,
COc1ccc(/C=C/C(=O)NC(=S)NCc2ccccc2)cc1OC,-,-,-,-,-,-,.,
O=C(NNC(=O)c1ccc(NC(=O)c2ccccc2)cc1)c1ccc(F)cc1,-,-,-,-,-,-,.,
O=C(CSc1ncnc2c1oc1ccccc12)N1CCCc2ccccc21,-,79,-,-,-,-,72,
O=C(NCC(c1cccs1)N1CCOCC1)c1cc([N+](=O)[O-])ccc1Cl (stereo unspecified),-,-,-,-,-,-,.,
COc1ccc(-c2nc(NC(C)=O)sc2-c2ccccc2)cc1,-,82,-,-,-,-,-,MPTP swell DR=-;MPTP cs DR=-
Fc1ccc2[nH]c3c(Cl)ncnc3c2c1,-,-,-,-,-,-,.,
Cn1nc(C(F)(F)F)c(/C=N/OC(=O)c2ccccc2)c1SCc1ccc(Cl)cc1,-,-,-,-,-,-,.,
CCOc1ccc2ccccc2c1CNc1nnnn1C,-,-,-,-,-,-,.,
Cc1cccc(N2CCN(C3C(=O)Nc4ccccc4-n4nnnc43)CC2)c1C (stereo unspecified),.,-,.,.,-,.,.,
Cc1c(O)ccc(/C(Cc2ccc3ccccc3n2)=N\O)c1O,-,73,-,-,-,-,35,
O=C(Nc1ccccc1)Nc1nc(-c2ccccc2)cs1,-,85,-,-,-,-,80,
Cc1cc(NC(=S)Nc2ccccc2)ccc1Br,-,71,-,-,-,-,79,
O=C(N/N=C/c1cc(Br)ccc1O)Nc1ccccc1,-,99,-,-,-,-,65,
FC(F)(F)c1cnc(N2CCCN(C(=S)Nc3ccccc3)CC2)c(Cl)c1,-,70,-,-,-,-,51,
COc1ccc2cc1Oc1ccc(cc1)C[C@H]1c3c(cc(OC)c4c3Oc3c(ccc5c3[C@H](C2)N(C)CC5)O4)CCN1C,.,90,-,-,-,-,-,
CN(C)C(CNc1ccc(C(F)(F)F)cn1)c1ccccc1 (stereo unspecified),-,68,-,-,-,-,-,MPTP swell DR=-;MPTP cs DR=-
COc1ccc(S(=O)(=O)N2CCCCCC2)cc1NS(=O)(=O)c1cc(C(=O)O)cc(C)c1C,-,-,-,-,-,-,.,
CCOc1ccc(S(=O)(=O)NCCC(=O)NCC(c2ccccc2OC)N2CCCC2)cc1 (stereo unspecified),.,-,-,-,-,-,.,
C=CCn1c(SCN2C(=O)c3ccccc3C2=O)nc2ccc(Cl)cc2c1=O,-,90.2,-,-,-,-,90.3,
CCOc1cc(CNCCO)cc(Br)c1OCc1ccccc1,-,88.8,-,-,-,-,-,MPTP swell DR=5.5;MPTP cs DR=19.1
SMILES,NR2E3 ag-1,MPTP inh,Jurkat NFkB inh,697 NFkB inh,aDG glyco up,NR2E3 ag-2,MPTP counter,others
CC(Oc1ccc(Cl)cc1Cl)C(=O)NNC(=O)c1cccnc1 (stereo unspecified),-,-,-,-,-,-,.,
Cc1cc(C)cc(NC(=O)Nc2cc(S(=O)(=O)N(C)C)ccc2C)c1,-,64,-,-,-,-,84,
O=C(Nc1nnc(S(=O)(=O)N2CCCCCC2)s1)c1ccc(Br)cc1,-,60,-,-,-,-,29,
CC(C)(C)n1nnnc1C(c1ccccc1)N1CCN(C(=O)C2CCCO2)CC1 (stereo unspecified),.,-,.,.,-,-,.,
CCCCCCCCCc1conc1C(=O)/C=C/c1oc2c(c1C)CCC(C)C2 (stereo unspecified),.,-,.,.,-,.,.,
Cc1cc(C)c2oc(C(=O)NC3CCS(=O)(=O)C3)cc(=O)c2c1 (stereo unspecified),-,-,-,-,-,-,.,
COc1ccc(NC(=O)Nc2sc(=S)n(C)c2C)cc1,-,-,-,-,-,-,.,
N#Cc1cc(C(=O)c2cc(Br)ccc2O)cn(Cc2ccccc2)c1=O,-,51.7,-,-,-,-,77.3,
CCC(C(=O)NC1CCCCC1)N(Cc1cccs1)C(=O)c1snc(C(N)=O)c1N (stereo unspecified),-,-,-,-,-,-,.,
O=C(Nc1ccc2c(c1)OCO2)N1CCCC1,-,82.5,-,-,-,-,85.3,
CC(=O)Oc1[nH]c(=O)c2cccc3c2c1CCC3,.,-,.,.,-,-,.,
COc1cccc(/C=N/NC(=S)NC2CC3CC2C2C=CCC32)c1O (stereo unspecified),-,-,-,-,-,-,.,
S=C(Nc1ccc(Cl)cc1)Nc1ccc2cn[nH]c2c1,-,93,-,-,-,-,89,
Cc1c(NC(=O)Nc2ccc(Cl)c(Cl)c2)sc(=S)n1C,-,51,-,-,-,-,64,
CC(c1ccccc1)N1C(=O)/C(=C/c2ccncc2)SC1=S (stereo unspecified),-,70,-,-,-,-,29,
CCC(CC)NC(=O)COC(=O)c1cc(SC)ccc1Cl,-,-,-,-,-,-,.,
COc1ccc(Cl)cc1NC(=S)NCCSc1ccc(C)cc1,-,82,-,-,-,-,81,
CC1CCN(C(=O)CSC2=NS(=O)(=O)c3cc(F)ccc3N2)CC1,-,-,-,-,-,-,.,
CNc1nc(N)nc(-c2cc(Cl)ccc2OC)n1,-,-,-,-,-,-,.,
O=c1oc2ccccc2c(Nc2ccccc2O)c1[N+](=O)[O-],-,-,-,-,-,-,.,
Cc1ccccc1CNC(=O)Cn1ccc2cc(S(=O)(=O)N3CCCCCC3)ccc21,-,-,-,-,-,-,.,
Cc1cccc(NC(=O)NNC(=O)COc2ccc(Cl)cc2)c1,-,-,-,-,-,-,.,
O=C(Cc1ccc(Cl)cc1)c1c[nH]c(C(=O)NCCCN2CCOCC2)c1,-,-,-,-,-,-,.,
